Broadly, the inhibition is the drop in the measured response relative to a control, in per cent.

Consider 64 compounds from ChEMBL document CHEMBL4052615, “Discovery of 4-amino-3-arylsulfoquinolines, a novel non-acetylenic chemotype of metabotropic glutamate 5 (mGlu5) receptor negative allosteric modulators” (Eur J Med Chem, 2017).

The target of the experiment is Metabotropic glutamate receptor 5 (Homo sapiens, UniProt P41594). In words: Displacement of [3H]M-MPEP from mGluR5 (unknown origin) at 1 uM measured after 60 mins relative to control. The gist of the method: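 Rat cerebrocortical membranes or membranes from A18 cells expressing human mGlu5a, incubated with [³H]M-MPEP and test compound at 1 µM in 50 mM Tris pH 7.6 with 2 mM MgCl₂ and 2 mM CaCl₂, 60 min at 25°C. Non-specific binding was taken with […]. Result is % displacement, run in duplicate or triplicate.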
(In general: In a radioligand displacement assay an active substance lowers the binding of a labelled ligand.)

Molecules are shown by their SMILES.

Chain of Metabotropic glutamate receptor 5 (P41594 21-1212 limits assumed): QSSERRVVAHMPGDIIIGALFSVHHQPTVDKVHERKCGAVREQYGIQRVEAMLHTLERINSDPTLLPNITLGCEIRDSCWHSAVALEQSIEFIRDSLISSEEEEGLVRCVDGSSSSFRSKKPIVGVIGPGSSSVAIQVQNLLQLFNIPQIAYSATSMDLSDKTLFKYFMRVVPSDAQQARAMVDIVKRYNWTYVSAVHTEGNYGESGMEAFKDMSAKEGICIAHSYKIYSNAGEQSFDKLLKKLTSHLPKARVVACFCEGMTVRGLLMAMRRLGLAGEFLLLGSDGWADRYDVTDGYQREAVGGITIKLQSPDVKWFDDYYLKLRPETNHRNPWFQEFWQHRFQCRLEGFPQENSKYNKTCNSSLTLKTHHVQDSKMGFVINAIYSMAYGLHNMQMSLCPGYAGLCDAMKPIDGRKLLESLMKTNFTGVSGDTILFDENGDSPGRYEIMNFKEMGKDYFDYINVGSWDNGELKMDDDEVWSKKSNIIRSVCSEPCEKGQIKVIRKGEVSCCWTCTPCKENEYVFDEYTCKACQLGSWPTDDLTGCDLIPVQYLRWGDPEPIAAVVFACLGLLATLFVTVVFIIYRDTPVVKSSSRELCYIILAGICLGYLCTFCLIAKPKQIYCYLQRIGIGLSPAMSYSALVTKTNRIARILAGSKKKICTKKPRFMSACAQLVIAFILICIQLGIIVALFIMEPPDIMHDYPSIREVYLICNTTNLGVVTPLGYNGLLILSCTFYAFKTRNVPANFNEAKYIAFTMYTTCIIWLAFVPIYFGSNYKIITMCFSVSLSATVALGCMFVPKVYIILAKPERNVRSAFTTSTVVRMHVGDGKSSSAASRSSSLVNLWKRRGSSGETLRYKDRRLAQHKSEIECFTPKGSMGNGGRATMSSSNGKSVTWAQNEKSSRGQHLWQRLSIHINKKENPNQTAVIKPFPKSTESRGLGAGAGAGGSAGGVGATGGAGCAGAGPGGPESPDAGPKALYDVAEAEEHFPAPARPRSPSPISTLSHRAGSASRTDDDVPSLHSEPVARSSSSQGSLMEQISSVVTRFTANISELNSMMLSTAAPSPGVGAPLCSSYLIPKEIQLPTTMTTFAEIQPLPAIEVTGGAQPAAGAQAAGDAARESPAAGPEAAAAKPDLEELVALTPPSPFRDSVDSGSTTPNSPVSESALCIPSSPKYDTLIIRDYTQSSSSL

In the case of `O=S(=O)(c1cccc(Cl)c1)c1cnc2ccc(Cl)cc2c1N1CCOCC1`, the inhibition was 24%.

Turning to `COc1ccc(S(=O)(=O)c2cnc3ccc(F)cc3c2N2CCC(C)CC2)cc1Cl`, the inhibition was 82%.

For `Cc1ccc(S(=O)(=O)c2cnc3ccc(Cl)cc3c2N2CCOCC2)cc1F`, the inhibition was 23%.

Regarding `COc1ccc2ncc(S(=O)(=O)c3ccccc3)c(N3CCC(C)CC3)c2c1`, the inhibition worked out at 64%.

For the compound `O=S(=O)(c1ccc(Cl)cc1)c1cnc2c(F)cccc2c1N1CCOCC1`, the inhibition turned out to be 52%.

Consider `O=S(=O)(c1cc(F)cc(F)c1)c1cnc2c(F)cccc2c1N1CCOCC1`, for which the inhibition is 52%.

Consider `CC1CCN(c2c(S(=O)(=O)c3ccc(C#N)cc3)cnc3ccc(F)cc23)CC1`, for which the inhibition is 75%.

For the compound `Cc1ccc(S(=O)(=O)c2cnc3cc(Cl)ccc3c2N2CCC(C)CC2)cc1`, the inhibition came to 94%.

Take `O=S(=O)(c1ccc(F)c(Cl)c1)c1cnc2c(F)cccc2c1N1CCOCC1`: the inhibition turned out to be 83%.

With `CC1CCN(c2c(S(=O)(=O)c3cc(F)cc(F)c3)cnc3ccc(Cl)cc23)CC1`, the inhibition was 93%.

Regarding `COc1ccc2ncc(S(=O)(=O)c3cccc(Cl)c3)c(N3CCOCC3)c2c1`, the inhibition amounted to 12%.

Consider `COc1ccc2ncc(S(=O)(=O)c3cc(C)cc(C)c3)c(N3CCOCC3)c2c1`, for which the inhibition came out at 11%.

Take `O=S(=O)(c1ccc(Cl)c(Cl)c1)c1cnc2cc(F)ccc2c1N1CCOCC1`: the inhibition was determined as 86%.

Turning to `COCC1CCN(c2c(S(=O)(=O)c3cccc(C#N)c3)cnc3cc(F)ccc23)CC1`, the inhibition came to 91%.

With `Cc1ccc2ncc(S(=O)(=O)c3cc(Cl)cc(Cl)c3)c(N3CCC(C)CC3)c2c1`, the inhibition stood at 75%.

With `Cc1ccc2ncc(S(=O)(=O)c3ccc(F)c(Cl)c3)c(N3CCC(C)CC3)c2c1`, the inhibition came out at 93%.

Turning to `O=S(=O)(c1ccc(F)c(F)c1)c1cnc2c(F)cccc2c1N1CCOCC1`, the inhibition stood at 57%.

Regarding `CC1CCN(c2c(S(=O)(=O)c3ccc(F)cc3)cnc3ccc(Cl)cc23)CC1`, the inhibition worked out at 89%.

Turning to `O=S(=O)(c1ccc(F)cc1)c1cnc2ccc(F)cc2c1N1CCOCC1`, the inhibition was found to be 2%.

With `COc1ccc2ncc(S(=O)(=O)c3ccc(C)c(Cl)c3)c(N3CCC(C)CC3)c2c1`, the inhibition is 85%.

Take `COc1ccc2ncc(S(=O)(=O)c3ccc(C#N)cc3)c(N3CCOCC3)c2c1`: the inhibition was 2%.

In the case of `COc1ccc2ncc(S(=O)(=O)c3ccc(OC)c(Cl)c3)c(N3CCC(C)CC3)c2c1`, the inhibition stood at 21%.

`COCC1CCN(c2c(S(=O)(=O)c3ccc(F)cc3)cnc3cc(F)ccc23)CC1`: the inhibition is 76.1%.

Regarding `N#Cc1ccc(S(=O)(=O)c2cnc3c(F)cccc3c2N2CCOCC2)cc1`, the inhibition is 6%.

With `COc1cccc(S(=O)(=O)c2cnc3ccc(F)cc3c2N2CCC(C)CC2)c1`, the inhibition is 90%.

In the case of `CCOC(=O)C1CCN(c2c(S(=O)(=O)c3ccccc3)cnc3ccccc23)CC1`, the inhibition was determined as 33%.

Regarding `Cc1ccc2ncc(S(=O)(=O)c3ccc(Cl)cc3)c(N3CCOCC3)c2c1`, the inhibition was determined as 89%.

As for `Cc1ccc2ncc(S(=O)(=O)c3ccc(F)cc3)c(N3CCOCC3)c2c1`, the inhibition was 18%.

As to `COc1ccc(S(=O)(=O)c2cnc3cc(F)ccc3c2N2CCC(C)CC2)cc1OC`, the inhibition worked out at 83%.

On to `O=S(=O)(c1cc(F)cc(F)c1)c1cnc2cc(F)ccc2c1N1CCSCC1`, for which the inhibition is 78.4%.

Turning to `CC1CCN(c2c(S(=O)(=O)c3ccc(F)c(F)c3)cnc3ccc(F)cc23)CC1`, the inhibition worked out at 82%.

Take `Cc1cc(C)cc(S(=O)(=O)c2cnc3ccc(Cl)cc3c2N2CCC(C)CC2)c1`: the inhibition stood at 49%.

Consider `O=S(=O)(c1ccc(F)c(Cl)c1)c1cnc2cc(Cl)ccc2c1N1CCOCC1`, for which the inhibition worked out at 83%.

In the case of `Cc1ccc(S(=O)(=O)c2cnc3c(F)cccc3c2N2CCOCC2)cc1F`, the inhibition was determined as 73%.

Consider `NS(=O)(=O)N1CCN(c2c(S(=O)(=O)c3cc(F)cc(F)c3)cnc3cc(F)ccc23)CC1`, for which the inhibition is 6.4%.

On to `CC1CCN(c2c(S(=O)(=O)c3ccc(C#N)cc3)cnc3cc(Cl)ccc23)CC1`, for which the inhibition turned out to be 70%.

`COc1ccc2ncc(S(=O)(=O)c3cccc(C#N)c3)c(N3CCOCC3)c2c1`: the inhibition came out at 20%.

For `O=S(=O)(c1cccc(F)c1)c1cnc2cc(F)ccc2c1N1CCOCC1`, the inhibition lay within 4 to 4.1%.

For the compound `O=S(=O)(c1ccc(Cl)c(Cl)c1)c1cnc2ccc(F)cc2c1N1CCOCC1`, the inhibition turned out to be 68%.

As to `O=S(=O)(c1ccc(F)cc1)c1cnc2ccc(Cl)cc2c1N1CCOCC1`, the inhibition was found to be 6%.

With `Cc1ccc2ncc(S(=O)(=O)c3ccc(C)c(F)c3)c(N3CCOCC3)c2c1`, the inhibition came to 33%.

Take `Cc1ccc(S(=O)(=O)c2cnc3cc(Cl)ccc3c2N2CCOCC2)cc1C`: the inhibition was determined as 87%.

As for `CC1CCN(c2c(S(=O)(=O)c3ccc(Cl)c(Cl)c3)cnc3c(F)cccc23)CC1`, the inhibition is 95%.

Turning to `COc1cccc(S(=O)(=O)c2cnc3cc(Cl)ccc3c2N2CCC(C)CC2)c1`, the inhibition was determined as 93%.

As to `O=S(=O)(c1ccc(Cl)cc1)c1cnc2ccc(Cl)cc2c1N1CCOCC1`, the inhibition came to 15%.

For the compound `CC1CCN(c2c(S(=O)(=O)c3cccc(C#N)c3)cnc3cc(F)ccc23)CC1`, the inhibition lay within 92 to 92.4%.

Take `Cc1ccc2ncc(S(=O)(=O)c3ccc(Cl)c(Cl)c3)c(N3CCC(C)CC3)c2c1`: the inhibition is 82%.

Turning to `COc1ccc(S(=O)(=O)c2cnc3ccc(C)cc3c2N2CCOCC2)cc1Cl`, the inhibition amounted to 58%.

For the compound `Cc1ccc(S(=O)(=O)c2cnc3cc(F)ccc3c2N2CCC(C)CC2)cc1C`, the inhibition was 90%.

Turning to `Cc1ccc2ncc(S(=O)(=O)c3ccc(C)c(C)c3)c(N3CCC(C)CC3)c2c1`, the inhibition amounted to 90%.

With `Cc1ccc(S(=O)(=O)c2cnc3ccc(Cl)cc3c2N2CCOCC2)cc1`, the inhibition worked out at 84%.

On to `O=S(=O)(c1ccc(F)cc1)c1cnc2cc(F)ccc2c1N1CCOCC1`, for which the inhibition was determined as 29%.

Regarding `Cc1ccc(S(=O)(=O)c2cnc3ccc(Cl)cc3c2N2CCOCC2)cc1C`, the inhibition was 90%.

Turning to `Cc1ccc(S(=O)(=O)c2cnc3cc(F)ccc3c2N2CCOCC2)cc1F`, the inhibition is 51%.

`O=S(=O)(c1cc(F)cc(F)c1)c1cnc2ccc(Cl)cc2c1N1CCOCC1`: the inhibition was 7%.

For the compound `COc1ccc2ncc(S(=O)(=O)c3cccc(F)c3)c(N3CCC(C)CC3)c2c1`, the inhibition stood at 68%.

With `N#Cc1ccc(S(=O)(=O)c2cnc3ccc(F)cc3c2N2CCOCC2)cc1`, the inhibition was -3%.

For the compound `Cc1ccc2ncc(S(=O)(=O)c3cccc(Cl)c3)c(N3CCC(C)CC3)c2c1`, the inhibition was determined as 91%.

For `COc1ccc2ncc(S(=O)(=O)c3ccc(C)cc3)c(N3CCC(C)CC3)c2c1`, the inhibition worked out at 90%.

For `O=S(=O)(c1ccc(Cl)cc1)c1cnc2cc(F)ccc2c1N1CCOCC1`, the inhibition stood at 50%.

`Cc1cc(C)cc(S(=O)(=O)c2cnc3ccc(F)cc3c2N2CCOCC2)c1`: the inhibition was found to be 43%.

In the case of `COc1ccc(S(=O)(=O)c2cnc3cc(Cl)ccc3c2N2CCOCC2)cc1Cl`, the inhibition amounted to 62%.

On to `Cc1ccc2ncc(S(=O)(=O)c3cccc(Cl)c3)c(N3CCOCC3)c2c1`, for which the inhibition was 44%.

Consider `CC1CCN(c2c(S(=O)(=O)c3ccc(F)c(Cl)c3)cnc3c(F)cccc23)CC1`, for which the inhibition worked out at 95%.
